Measurements gathered from unrelated publications.
Protocols differ between the studies behind these lines. Values after ≈ are worked out from the molar mass of the structure shown.
Organism: Pichia kudriavzevii

The IC50 of `CCCCCCCOc1c(OC)cc(NC(C)CCCNC(=O)C(N)C(C)CC)c2nc(C(C)(C)C)ccc12` (stereo not drawn) is reported as 4.38 µg/mL (≈ 8.07 µM) (microbial growth; ATCC6258).
`OC(Cn1cncn1)(Cn1cncn1)c1ccc(F)cc1F` gave an MIC90 of 256 µg/mL (≈ 836 µM) (microbial growth, broth dilution; 24 h).
With `CCCCCCCCOc1c(OC)cc(NC(C)CCCN)c2nc(C(C)(C)C)ccc12` (stereo not drawn) the IC50 was 5.82 µg/mL (≈ 13.1 µM) (microbial growth; ATCC6258).
`OC(Cn1cncn1)(Cn1cncn1)c1ccc(F)cc1F` has an MIC90 of 64 µg/mL (≈ 209 µM) (microbial growth).
`CCCCCCCCCCCN1CCN(CC(O)(Cn2cncn2)c2ccc(F)cc2F)CC1` (stereo not drawn) has an MIC of 1.95 µg/mL (≈ 4.08 µM) (microbial growth, broth dilution; ATCC6258; 48 h).
`COc1cc(NC(C)CCCN)c2nc(C(C)(C)C)ccc2c1Oc1ccc(Cl)c(Cl)c1` (stereo not drawn) gave an IC50 of 8.65 µg/mL (≈ 18.2 µM) (microbial growth; ATCC6258).
`Nc1[nH]c(=O)ncc1F` gave an MIC90 of 8 µg/mL (≈ 62 µM) (microbial growth).
The MIC of `CC[C@H](C)C[C@H](C)CCCCCCCCC(=O)N[C@H]1C[C@@H](O)[C@@H](NCCN)NC(=O)[C@@H]2[C@@H](O)CCN2C(=O)[C@H]([C@H](O)CCN)NC(=O)[C@H]([C@H](O)[C@@H](O)c2ccc(O)cc2)NC(=O)[C@@H]2C[C@@H](O)CN2C(=O)[C@H]([C@@H](C)O)NC1=O` is reported as 0.48 µg/mL (≈ 0.439 µM) (microbial growth, broth dilution; ATCC6258; 48 h).
`C[C@@H]1[C@H](O)[C@@H](C)/C=C/C=C/C=C/C=C/C=C/C=C/C=C/[C@H](O[C@@H]2O[C@H](C)[C@@H](O)[C@H](N)[C@@H]2O)C[C@@H]2O[C@](O)(C[C@@H](O)C[C@@H](O)[C@H](O)CC[C@@H](O)C[C@@H](O)CC(=O)O[C@H]1C)C[C@H](O)[C@H]2C(=O)O` has an IC50 of 0.95 µg/mL (≈ 1.03 µM) (microbial growth; ATCC6258).
For `CCCCCCCOc1c(OC)cc(NC(C)CCCN)c2nc(C(C)(C)C)ccc12` (stereo not drawn), the MFC was 5 µg/mL (≈ 11.6 µM) (microbial killing; ATCC6258).
`CCCCCCCCCCCCCN1CCN(CC(O)(Cn2cncn2)c2ccc(F)cc2F)CC1` (stereo not drawn) gave an MIC of 0.975 µg/mL (≈ 1.93 µM) (microbial growth, broth dilution; ATCC6258; 48 h).
`CCC(C)n1ncn(-c2ccc(N3CCN(c4ccc(OCC5COC(Cn6cncn6)(c6ccc(Cl)cc6Cl)O5)cc4)CC3)cc2)c1=O` (stereo not drawn) gave an MIC90 of 0.5 µg/mL (≈ 0.709 µM) (microbial growth).
With `CCCCCOc1c(OC)cc(NC(C)CCCNC(=O)C(N)Cc2cc3ccccc3[nH]2)c2nc(C(C)(C)C)ccc12` (stereo not drawn) the IC50 was 4.28 µg/mL (≈ 7.28 µM) (microbial growth; ATCC6258).
For `Fc1ccc(C2(Cn3cncn3)CO2)c(F)c1` (stereo not drawn), the MIC was greater than 31.3 µg/mL (microbial growth, broth dilution; ATCC6258; 48 h).
With `CCCCCCCCCCCCCC(O)CC(O)CO` (stereo not drawn) the IC50 was 196 µg/mL (≈ 681 µM) (microbial growth, broth dilution; ATCC6258).
With `CCCCCCOc1c(OC)cc(NC(C)CCCN)c2nc(C(C)(C)C)ccc12` (stereo not drawn) the IC50 was 7.16 µg/mL (≈ 17.2 µM) (microbial growth; ATCC6258).
With `CN1CCNCC1` the MIC was greater than 31.3 µg/mL (microbial growth, broth dilution; ATCC6258; 48 h).
`CCCCCOc1c(OC)cc(NC(C)CCCNC(=O)C(N)CC(C)C)c2nc(C(C)(C)C)ccc12` (stereo not drawn) gave an IC50 of 8.73 µg/mL (≈ 17 µM) (microbial growth; ATCC6258).
`C#CCCCCCCCCCCCC(O)CC(O)CO` (stereo not drawn) gave an IC50 of greater than 200 µg/mL (microbial growth, broth dilution; ATCC6258).
The MIC of `CCCCCCCCCCCCCCN1CCOCC1` is reported as greater than 31.3 µg/mL (microbial growth, broth dilution; ATCC6258; 48 h).
`CCCCCCOc1c(OC)cc(NC(C)CCCN)c2nc(C(C)(C)C)cc(C)c12` (stereo not drawn) has an MFC of 5 µg/mL (≈ 11.6 µM) (microbial killing; ATCC6258).
The MFC of `C[C@@H]1[C@H](O)[C@@H](C)/C=C/C=C/C=C/C=C/C=C/C=C/C=C/[C@H](O[C@@H]2O[C@H](C)[C@@H](O)[C@H](N)[C@@H]2O)C[C@@H]2O[C@](O)(C[C@@H](O)C[C@@H](O)[C@H](O)CC[C@@H](O)C[C@@H](O)CC(=O)O[C@H]1C)C[C@H](O)[C@H]2C(=O)O` is reported as 1.25 µg/mL (≈ 1.35 µM) (microbial killing; ATCC6258).
For `CCCCCCCCCCCCN1CCN(CC(O)(Cn2cncn2)c2ccc(F)cc2F)CC1` (stereo not drawn), the MIC was 0.48 µg/mL (≈ 0.976 µM) (microbial growth, broth dilution; ATCC6258; 48 h).
For `C#CCCCCCCCCC=CCC(O)CC(O)CO` (stereo not drawn), the IC50 was greater than 8 µg/mL (microbial growth, broth dilution; ATCC6258).
